Active and inactive are the calls of the source.
Experiments:
[1] = target: Acetylcholinesterase (Homo sapiens, UniProt P22303); assay: Inhibition of recombinant human AChE using acetylthiocholineiodide as substrate preincubated for 20 mins followed by substrate addition by Ellman's method
Outline: (§1)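 Enzyme was 0.02 U/mL human recombinant AChE or human serum BChE. Non-enzymatic hydrolysis was corrected. IC50 came from a % inhibition vs log[I] regression. Selectivity = IC50 hBChE/IC50 hAChE. Mean ± SEM of ≥2 experiments, each in duplicate/triplicate.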

[2] = Selectivity index, ratio of IC50 for human serum BChE using butyrylthiocholineiodide as substrate to IC50 for recombinant human AChE using acetylthiocholine iodide as substrate
Outline: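 Ellman spectrophotometric assay in 0.1 M phosphate buffer, pH 8.0, with 340 μM DTNB. Enzyme was 0.02 U/mL human recombinant AChE or human serum BChE. […] Then 550 μM ATCh or BTCh was added, and A412 was followed for 210 s. Non-enzymatic hydrolysis was corrected. IC50 came from a % inhibition vs log[I] regression. Selectivity = IC50 hBChE/IC50 hAChE. Mean ± SEM of ≥2 experiments, each in duplicate/triplicate.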

[3] = Antioxidant activity assessed as DPPH radical scavenging activity incubated for 30 mins under dark condition by UV-Vis spectrophotometric analysis; format: functional
[4] = Permeability of the compound in PBS/EtOH buffer (70:30) by PAMPA-BBB assay; format: ADME; details: read-out: permeability
Outline: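 PAMPA-BBB permeability, reported as Pe in 10⁻⁶ cm s⁻¹, with CNS+ defined as Pe > 5.1. Mean ± SD of three experiments, each in triplicate.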

[5] = target: Beta-secretase 1 (Homo sapiens) (UniProt P56817); assay: Inhibition of recombinant human BACE-1 at 1 uM using methoxycoumarin-Ser-Glu-Val-Asn-Leu-Asp-Ala-Glu-Phe-Lys-dinitrophenyl as substrate preincubated for 1 hr followed by substrate addition and measured after 15 mins by fluorescence based assay relative to control; details: time 75.0 min
Sequence of Beta-secretase 1 (Homo sapiens) (P56817 whole entry): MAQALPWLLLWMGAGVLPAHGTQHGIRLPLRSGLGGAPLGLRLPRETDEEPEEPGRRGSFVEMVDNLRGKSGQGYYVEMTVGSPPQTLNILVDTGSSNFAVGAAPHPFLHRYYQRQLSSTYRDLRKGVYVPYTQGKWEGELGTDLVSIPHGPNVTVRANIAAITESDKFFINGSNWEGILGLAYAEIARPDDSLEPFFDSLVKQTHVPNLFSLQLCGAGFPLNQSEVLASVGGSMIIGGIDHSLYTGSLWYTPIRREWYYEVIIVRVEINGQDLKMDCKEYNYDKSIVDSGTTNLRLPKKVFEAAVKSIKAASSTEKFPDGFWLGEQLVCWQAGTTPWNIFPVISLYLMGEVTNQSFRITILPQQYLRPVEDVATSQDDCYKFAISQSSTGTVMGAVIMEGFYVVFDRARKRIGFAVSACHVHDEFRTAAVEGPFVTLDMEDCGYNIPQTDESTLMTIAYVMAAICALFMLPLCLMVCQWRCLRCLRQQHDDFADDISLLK

[6] = target: T1, Cholinesterase (Homo sapiens, UniProt P06276); assay: Inhibition of human serum BChE using butyrylthiocholineiodide as substrate preincubated for 20 mins followed by substrate addition by Ellman's method; format: cell-free; outline: as §1
T1 sequence (P06276 whole entry): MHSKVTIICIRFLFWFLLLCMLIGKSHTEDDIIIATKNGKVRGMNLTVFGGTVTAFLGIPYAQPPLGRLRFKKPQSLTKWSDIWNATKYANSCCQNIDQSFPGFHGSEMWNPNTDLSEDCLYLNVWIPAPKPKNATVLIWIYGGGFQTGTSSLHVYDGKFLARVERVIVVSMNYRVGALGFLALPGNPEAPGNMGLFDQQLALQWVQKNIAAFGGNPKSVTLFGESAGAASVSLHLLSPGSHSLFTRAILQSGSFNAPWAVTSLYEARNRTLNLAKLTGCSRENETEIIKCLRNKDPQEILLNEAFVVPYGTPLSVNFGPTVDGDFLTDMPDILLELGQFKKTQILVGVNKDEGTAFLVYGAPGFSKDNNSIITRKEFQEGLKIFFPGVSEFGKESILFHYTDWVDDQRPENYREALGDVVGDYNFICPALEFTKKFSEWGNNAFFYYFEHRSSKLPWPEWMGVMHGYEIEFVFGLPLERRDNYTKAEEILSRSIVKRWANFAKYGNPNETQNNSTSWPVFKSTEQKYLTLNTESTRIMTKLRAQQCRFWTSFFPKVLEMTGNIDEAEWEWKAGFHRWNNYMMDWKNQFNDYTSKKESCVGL

[7] = Drug concentration in wild type C57BL6 mouse brain at 2 mg/kg, ip thrice a week for 2 weeks observed after 4 hrs post last dose by HPLC/MS/MS analysis; details: in vivo
[8] = Drug concentration in wild type C57BL6 mouse plasma at 2 mg/kg, ip thrice a week for 2 weeks observed after 4 hrs post last dose by HPLC/MS/MS analysis; details: in vivo
[9] = target: Acetylcholinesterase (Electrophorus electricus) (UniProt O42275); assay: Displacement of propidium iodide from PAS-region of electric eel AChE assessed as decrease in fluorescence intensity at 4 to 92 uM by spectrofluorimetric analysis relative to control; parameters: scale not given: the % may be the effect or the level left; details: dose 4-92 µM
Sequence of Acetylcholinesterase (Electrophorus electricus) (O42275 24-633 limits assumed): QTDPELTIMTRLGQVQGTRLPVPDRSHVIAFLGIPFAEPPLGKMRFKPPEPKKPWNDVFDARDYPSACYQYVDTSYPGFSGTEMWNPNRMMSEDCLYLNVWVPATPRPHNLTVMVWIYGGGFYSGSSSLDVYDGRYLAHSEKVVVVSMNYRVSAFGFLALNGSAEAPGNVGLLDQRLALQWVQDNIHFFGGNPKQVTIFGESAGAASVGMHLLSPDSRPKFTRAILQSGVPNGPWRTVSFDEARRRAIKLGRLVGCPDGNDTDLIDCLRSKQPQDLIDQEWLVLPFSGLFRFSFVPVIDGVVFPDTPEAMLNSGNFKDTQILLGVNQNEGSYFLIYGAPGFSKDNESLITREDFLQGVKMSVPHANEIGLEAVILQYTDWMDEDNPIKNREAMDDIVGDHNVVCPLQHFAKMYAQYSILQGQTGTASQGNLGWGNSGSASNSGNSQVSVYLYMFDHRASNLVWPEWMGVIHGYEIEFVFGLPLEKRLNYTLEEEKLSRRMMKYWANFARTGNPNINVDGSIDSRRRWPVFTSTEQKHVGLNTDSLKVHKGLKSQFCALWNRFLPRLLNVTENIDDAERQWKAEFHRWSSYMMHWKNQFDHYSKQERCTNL
Outline: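 Back-titration fluorescence assay using electric eel AChE (type VI-S). Inhibitor was added in successive aliquots from a MeOH stock. Emission was read at 602 nm with excitation at 535 nm, after subtracting blanks. […] Three independent experiments.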

[10] = target: T1, Cholinesterase; assay: Inhibition of human serum BChE at 100 uM using butyrylthiocholineiodide as substrate preincubated for 20 mins followed by substrate addition by Ellman's method relative to control; format: cell-free
[11] = target: Beta-secretase 1 (Homo sapiens) (UniProt P56817); assay: Inhibition of recombinant human BACE-1 at 5 uM using methoxycoumarin-Ser-Glu-Val-Asn-Leu-Asp-Ala-Glu-Phe-Lys-dinitrophenyl as substrate preincubated for 1 hr followed by substrate addition and measured after 15 mins by fluorescence based assay relative to control; details: time 75.0 min

Sequence of Acetylcholinesterase (P22303 whole entry): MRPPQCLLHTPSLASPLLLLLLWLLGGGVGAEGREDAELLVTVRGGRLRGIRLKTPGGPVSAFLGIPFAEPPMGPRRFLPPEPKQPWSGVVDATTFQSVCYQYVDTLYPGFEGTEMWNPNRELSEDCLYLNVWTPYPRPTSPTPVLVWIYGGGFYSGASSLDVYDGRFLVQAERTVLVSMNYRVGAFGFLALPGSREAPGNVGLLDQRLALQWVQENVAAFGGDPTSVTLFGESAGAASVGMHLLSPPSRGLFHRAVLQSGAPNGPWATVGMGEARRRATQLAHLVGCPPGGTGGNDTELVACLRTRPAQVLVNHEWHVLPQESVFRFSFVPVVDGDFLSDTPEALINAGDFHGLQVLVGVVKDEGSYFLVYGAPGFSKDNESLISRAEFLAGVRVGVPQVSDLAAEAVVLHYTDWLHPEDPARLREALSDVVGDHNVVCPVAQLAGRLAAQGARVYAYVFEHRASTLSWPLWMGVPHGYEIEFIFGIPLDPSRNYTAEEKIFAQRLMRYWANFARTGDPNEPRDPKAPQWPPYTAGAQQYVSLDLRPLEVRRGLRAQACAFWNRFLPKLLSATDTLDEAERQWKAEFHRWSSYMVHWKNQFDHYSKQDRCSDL

`COc1cc(CNC(=O)c2ccc(CNc3c4c(nc5cc(Cl)ccc35)CC3C=C(C)CC4C3)cc2)ccc1O` (stereo unspecified) showed an IC50 [1] of 24.9 nM, a Ratio IC50 [2] of 11.6 and an IC50 [3] of 71400 nM. The Papp [4] was 14.3 ×10⁻⁶ cm/s, the inhibition [5] was “inactive” and the IC50 [6] was 290 nM.

With `COc1cc(CNC(=O)CCCC/C=C/CNc2c3c(nc4cc(Cl)ccc24)CC2C=C(C)CC3C2)ccc1O` (stereo unspecified) the IC50 [1] was 4.41 nM, the Ratio IC50 [2] was 17.7 and the IC50 [3] was 31700 nM. For the same molecule, the Papp [4] was 16.8 ×10⁻⁶ cm/s, the inhibition [5] was “inactive” and the IC50 [6] was 78.1 nM.

For `COc1cc2c(cc1OC)C(=O)C(CC1CCN(Cc3ccccc3)CC1)C2` (stereo unspecified) [DONEPEZIL], the concentration at 336 h [7] was 6130 ng/g and the concentration at 336 h [8] was 6460 ng/mL.

Molecule `COc1cc(CNC(=O)CCCC/C=C/C(C)C)ccc1O` [CAPSAICIN] has an Activity [9] of 11%, an IC50 [1] greater than 200000 nM and an IC50 [3] of 50300 nM. For the same molecule, the Papp [4] was 10.3 ×10⁻⁶ cm/s, the inhibition [5] was “inactive” and the inhibition [10] was 20%.

Molecule `COc1cc(CNC(=O)CCCCCCCCNc2c3c(nc4cc(Cl)ccc24)CC2C=C(C)CC3C2)ccc1O` (stereo unspecified) has an IC50 [1] of 2.94 nM, a Ratio IC50 [2] of 12.3 and an IC50 [3] of 64600 nM. It also gave a Papp [4] of 21.8 ×10⁻⁶ cm/s, an inhibition [5] of 23.7% and an IC50 [6] of 36.1 nM.

For `COc1cc(CNC(=O)CCCCCCCNc2c3c(nc4cc(Cl)ccc24)CC2C=C(C)CC3C2)ccc1O` (stereo unspecified), the IC50 [1] was 1.94 nM, the Ratio IC50 [2] was 26.7 and the IC50 [3] was 70800 nM. For the same molecule, the Papp [4] was 20.1 ×10⁻⁶ cm/s, the inhibition [5] was 3.6% and the IC50 [6] was 51.8 nM.

For `COc1cc(CNC(=O)CCCCCNc2c3c(nc4cc(Cl)ccc24)CC2C=C(C)CC3C2)ccc1O` (stereo unspecified), the IC50 [1] was 4.35 nM, the Ratio IC50 [2] was 16.1 and the IC50 [3] was 62600 nM. It also gave a Papp [4] of 14.9 ×10⁻⁶ cm/s, an inhibition [5] of 34.3% and an IC50 [6] of 70 nM.

Work on `COc1cc(CNC(=O)CCCCNc2c3c(nc4cc(Cl)ccc24)CC2C=C(C)CC3C2)ccc1O` (stereo unspecified) yielded an IC50 [1] of 5.48 nM, a Ratio IC50 [2] of 9.5 and an IC50 [3] of 68500 nM. For the same molecule, the Papp [4] was 11.5 ×10⁻⁶ cm/s, the inhibition [5] was 55.6% and the IC50 [6] was 52.2 nM.

For `COc1cc(CNC(=O)CCCC/C=C/CCCNc2c3c(nc4cc(Cl)ccc24)CC2C=C(C)CC3C2)ccc1O` (stereo unspecified), the IC50 [1] was 5.64 nM, the Ratio IC50 [2] was 9.4 and the IC50 [3] was 54600 nM. For the same molecule, the Papp [4] was 22.3 ×10⁻⁶ cm/s, the inhibition [5] was 21.6% and the IC50 [6] was 53.1 nM.

With `CC1=CC2Cc3nc4cc(Cl)ccc4c(N)c3C(C1)C2` (stereo unspecified) the inhibition [11] was 14%.

— ChEMBL document CHEMBL4706642, “Discovery of a Potent Dual Inhibitor of Acetylcholinesterase and Butyrylcholinesterase with Antioxidant Activity that Alleviates Alzheimer-like Pathology in Old APP/PS1 Mice” (J Med Chem, 2021)
